# What was measured:
# Bacillus subtilis [1] = test: Antibacterial activity against wild-type Bacillus subtilis; type: functional
# In short: (§1)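 Daptomycin MIC by liquid growth inhibition. Overnight cultures diluted 1:100, grown to mid-log, rediluted to 5 × 10^5 CFU/ml in Mueller-Hinton broth with 50 mg/liter Ca2+. At least 10 concentrations near the predicted MIC, plus a no-drug control, added at start; 200 μl. OD600 read every 20 min for 24 h at 37°C with shaking. Inhibition: 24 h OD600 <0.05. MIC is the mode of at least triplicates.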
# Bacillus subtilis [2] = test: Induction of liaI gene expression in Bacillus subtilis W168 by microarray analysis; type: functional
# In short: (§2)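 W168 grown in Ca2+-supplemented Mueller-Hinton broth at 37°C to OD600 0.4, split, and one half exposed to 1 μg/ml daptomycin for 20 min. Total RNA from three biological replicates; cDNA labeled with Alexa Fluor 555/647 and co-hybridized at 42°C for 16–18 h. Genes with summed intensity <20 or SD > mean were dropped. Fold change is treated/untreated signal, from ≥6 spot measurements.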
# Bacillus subtilis [3] = test: Induction of liaG gene expression in Bacillus subtilis W168 by microarray analysis; type: functional; in short: as §2
# Bacillus subtilis [4] = test: Induction of liaS gene expression in Bacillus subtilis W168 by microarray analysis; type: functional; in short: as §2
# Bacillus subtilis [5] = test: Induction of yhcY gene expression in Bacillus subtilis W168 by microarray analysis; type: functional; in short: as §2
# Bacillus subtilis [6] = test: Induction of yhcZ gene expression in Bacillus subtilis W168 by microarray analysis; type: functional; in short: as §2
# Bacillus subtilis [7] = test: Induction of yvrI gene expression in Bacillus subtilis W168 by microarray analysis; type: functional
# In short: (§3)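 W168 cultures in Mueller-Hinton broth with 50 mg/liter Ca2+, 37°C with shaking, grown to mid-log phase (OD600 0.4) from a 1:1,000 overnight dilution. Split: one half given 1 μg/ml daptomycin for 20 min, the other left untreated. Total RNA from three biological replicates; cDNA labeled with Alexa Fluor 555 or 647 and hybridized 16 to 18 h at 42°C. Induction = treated/untreated signal intensity, duplicate spots on three arrays.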
# Bacillus subtilis [8] = test: Induction of yvrL gene expression in Bacillus subtilis W168 by microarray analysis; type: functional; in short: as §3
# Bacillus subtilis [9] = test: Induction of ypbG gene expression in Bacillus subtilis W168 by microarray analysis; type: functional; in short: as §2
# Bacillus subtilis [10] = test: Induction of sigM gene expression in Bacillus subtilis W168 by microarray analysis; type: functional; in short: as §2
# Bacillus subtilis [11] = test: Induction of yuaG gene expression in Bacillus subtilis W168 by microarray analysis; type: functional; in short: as §2
# Bacillus subtilis [12] = test: Induction of ywrE gene expression in Bacillus subtilis W168 by microarray analysis; type: functional; in short: as §3
# Bacillus subtilis [13] = test: Decrease in fabHB gene expression in Bacillus subtilis W168 by microarray analysis; type: functional; in short: as §2
# Bacillus subtilis [14] = test: Decrease in yvcB gene expression in Bacillus subtilis W168 by microarray analysis; type: functional; in short: as §2
# Bacillus subtilis [15] = test: Decrease in yvzC gene expression in Bacillus subtilis W168 by microarray analysis; type: functional; in short: as §2
# Bacillus subtilis [16] = test: Decrease in ywdD gene expression in Bacillus subtilis W168 by microarray analysis; type: functional; in short: as §2
# Bacillus subtilis [17] = test: Decrease in ywfB gene expression in Bacillus subtilis W168 by microarray analysis; type: functional; in short: as §2
# Bacillus subtilis [18] = test: Decrease in ypeB gene expression in Bacillus subtilis W168 by microarray analysis; type: functional; in short: as §2
# Bacillus subtilis [19] = test: Decrease in yitI gene expression in Bacillus subtilis W168 by microarray analysis; type: functional; in short: as §2
# Bacillus subtilis [20] = test: Decrease in degR gene expression in Bacillus subtilis W168 by microarray analysis; type: functional; in short: as §2
# Bacillus subtilis [21] = test: Decrease in ydgK gene expression in Bacillus subtilis W168 by microarray analysis; type: functional; in short: as §2
# Bacillus subtilis [22] = test: Decrease in yxeQ gene expression in Bacillus subtilis W168 by microarray analysis; type: functional; in short: as §2
# Bacillus subtilis [23] = test: Decrease in lmrB gene expression in Bacillus subtilis W168 by microarray analysis; type: functional; in short: as §2
# Bacillus subtilis [24] = test: Decrease in rpsT gene expression in Bacillus subtilis W168 by microarray analysis; type: functional; in short: as §2
# Bacillus subtilis [25] = test: Decrease in ywhE gene expression in Bacillus subtilis W168 by microarray analysis; type: functional; in short: as §2
# Bacillus subtilis [26] = test: Antibacterial activity against Bacillus subtilis CU1065 mutant by liquid growth inhibition assay; type: functional; in short: as §1
# Bacillus subtilis [27] = test: Antibacterial activity against liaIHGFSR gene-deficient Bacillus subtilis W168 mutant by liquid growth inhibition assay; type: functional; in short: as §1
# Bacillus subtilis [28] = test: Antibacterial activity against liaIH gene-deficient Bacillus subtilis W168 mutant by liquid growth inhibition assay; type: functional; in short: as §1
# Bacillus subtilis [29] = test: Antibacterial activity against liar gene-deficient Bacillus subtilis W168 mutant by liquid growth inhibition assay; type: functional; in short: as §1
# Bacillus subtilis [30] = test: Antibacterial activity against liaF gene-deficient Bacillus subtilis W168 mutant by liquid growth inhibition assay; type: functional; in short: as §1
# Bacillus subtilis [31] = test: Antibacterial activity against liaH and yhcYZ gene-deficient Bacillus subtilis W168 mutant by liquid growth inhibition assay; type: functional; in short: as §1
# Bacillus subtilis [32] = test: Antibacterial activity against sigM gene-deficient Bacillus subtilis CU1065 mutant by liquid growth inhibition assay; type: functional; in short: as §1
# Bacillus subtilis [33] = test: Antibacterial activity against sigW gene-deficient Bacillus subtilis CU1065 mutant by liquid growth inhibition assay; type: functional; in short: as §1
# Bacillus subtilis [34] = test: Antibacterial activity against sigX gene-deficient Bacillus subtilis CU1065 mutant by liquid growth inhibition assay; type: functional; in short: as §1
# Bacillus subtilis [35] = test: Antibacterial activity against sigWM gene-deficient Bacillus subtilis CU1065 double mutant by liquid growth inhibition assay; type: functional; in short: as §1
# Bacillus subtilis [36] = test: Antibacterial activity against sigXW gene-deficient Bacillus subtilis CU1065 double mutant by liquid growth inhibition assay; type: functional; in short: as §1
# Bacillus subtilis [37] = test: Antibacterial activity against sigMWX gene-deficient Bacillus subtilis CU1065 triple mutant by liquid growth inhibition assay; type: functional; in short: as §1
# Bacillus subtilis [38] = test: Antibacterial activity against liaH and sigW gene-deficient Bacillus subtilis CU1065 mutant by liquid growth inhibition assay; type: functional; in short: as §1
# Bacillus subtilis [39] = test: Antibacterial activity against liaIH, mprF and pspA gene-deficient Bacillus subtilis CU1065 mutant by liquid growth inhibition assay; type: functional; in short: as §1
# Bacillus subtilis [40] = test: Antibacterial activity against sigMWX and liaIH gene-deficient Bacillus subtilis CU1065 mutant by liquid growth inhibition assay; type: functional; in short: as §1
# Bacillus subtilis [41] = test: Antibacterial activity against sigW and pspA gene-deficient Bacillus subtilis CU1065 mutant by liquid growth inhibition assay; type: functional; in short: as §1
# Bacillus subtilis [42] = test: Antibacterial activity against des gene-deficient Bacillus subtilis W168 mutant by liquid growth inhibition assay; type: functional; in short: as §1
# Bacillus subtilis [43] = test: Antibacterial activity against ywnE gene-deficient Bacillus subtilis CU1065 mutant by liquid growth inhibition assay; type: functional; in short: as §1
# Bacillus subtilis [44] = test: Antibacterial activity against mprF gene-deficient Bacillus subtilis CU1065 mutant by liquid growth inhibition assay; type: functional; in short: as §1
# Bacillus subtilis [45] = test: Antibacterial activity against mprF and ugtP gene-deficient Bacillus subtilis CU1065 mutant by liquid growth inhibition assay; type: functional; in short: as §1
# Bacillus subtilis [46] = test: Antibacterial activity against mprF and pssA gene-deficient Bacillus subtilis CU1065 mutant by liquid growth inhibition assay; type: functional; in short: as §1
# Bacillus subtilis [47] = test: Antibacterial activity against des and pspA gene-deficient Bacillus subtilis W168 mutant by liquid growth inhibition assay
structure (smiles),measurement,setting,value
CCCCCCCCCC(=O)N[C@@H](Cc1c[nH]c2ccccc12)C(=O)N[C@H](CC(N)=O)C(=O)N[C@@H](CC(=O)O)C(=O)N[C@@H]1C(=O)NCC(=O)N[C@@H](CCCN)C(=O)N[C@@H](CC(=O)O)C(=O)N[C@H](C)C(=O)N[C@@H](CC(=O)O)C(=O)NCC(=O)N[C@H](CO)C(=O)N[C@@H]([C@H](C)CC(=O)O)C(=O)N[C@@H](CC(=O)c2ccccc2N)C(=O)O[C@@H]1C,MIC,Bacillus subtilis [1],1 mg/L
same,fold change (FC),Bacillus subtilis [2],1294
same,fold change (FC),Bacillus subtilis [3],283
same,fold change (FC),Bacillus subtilis [4],126
same,fold change (FC),Bacillus subtilis [5],3.3
same,fold change (FC),Bacillus subtilis [6],2.2
same,fold change (FC),Bacillus subtilis [7],574
same,fold change (FC),Bacillus subtilis [8],535
same,fold change (FC),Bacillus subtilis [9],3.6
same,fold change (FC),Bacillus subtilis [10],2.1
same,fold change (FC),Bacillus subtilis [11],2
same,fold change (FC),Bacillus subtilis [12],2.1
same,fold change (FC),Bacillus subtilis [13],2.8
same,fold change (FC),Bacillus subtilis [14],27
same,fold change (FC),Bacillus subtilis [15],26
same,fold change (FC),Bacillus subtilis [16],5.3
same,fold change (FC),Bacillus subtilis [17],7.9
same,fold change (FC),Bacillus subtilis [18],3.1
same,fold change (FC),Bacillus subtilis [19],2.9
same,fold change (FC),Bacillus subtilis [20],0.5
same,fold change (FC),Bacillus subtilis [21],0.5
same,fold change (FC),Bacillus subtilis [22],0.5
same,fold change (FC),Bacillus subtilis [23],0.5
same,fold change (FC),Bacillus subtilis [24],0.5
same,fold change (FC),Bacillus subtilis [25],0.4
same,MIC,Bacillus subtilis [26],1 mg/L
same,MIC,Bacillus subtilis [27],0.3 mg/L
same,MIC,Bacillus subtilis [28],0.4 mg/L
same,MIC,Bacillus subtilis [29],0.5 mg/L
same,MIC,Bacillus subtilis [30],1 mg/L
same,MIC,Bacillus subtilis [31],0.2 mg/L
same,MIC,Bacillus subtilis [32],0.8 mg/L
same,MIC,Bacillus subtilis [33],0.8 mg/L
same,MIC,Bacillus subtilis [34],1 mg/L
same,MIC,Bacillus subtilis [35],0.7 mg/L
same,MIC,Bacillus subtilis [36],0.9 mg/L
same,MIC,Bacillus subtilis [37],0.6 mg/L
same,MIC,Bacillus subtilis [38],0.3 mg/L
same,MIC,Bacillus subtilis [39],0.2 mg/L
same,MIC,Bacillus subtilis [40],0.2 mg/L
same,MIC,Bacillus subtilis [41],0.8 mg/L
same,MIC,Bacillus subtilis [42],0.9 mg/L
same,MIC,Bacillus subtilis [43],1 mg/L
same,MIC,Bacillus subtilis [44],0.5 mg/L
same,MIC,Bacillus subtilis [45],0.6 mg/L
same,MIC,Bacillus subtilis [46],0.9 mg/L
same,MIC,Bacillus subtilis [47],0.9 mg/L

# Reference: ChEMBL document CHEMBL1649137, “Genetic analysis of factors affecting susceptibility of Bacillus subtilis to daptomycin” (2009)
